Assay results pooled from the literature.
Protocols differ between the studies behind these lines.
Method: competition with immobilised ligand
RPS6KA2 C-terminal kinase domain: Ribosomal protein S6 kinase alpha-2, C-terminal kinase domain (RPS6KA2, Homo sapiens, UniProt Q15349)
RPS6KA2 N-terminal kinase domain: Ribosomal protein S6 kinase alpha-2, N-terminal kinase domain (RPS6KA2, Homo sapiens, UniProt Q15349)

SMILES | target | read-out | tested at | remaining binding [%]
CNC(=O)[C@@H]1CC[C@@H](n2c(-c3ccc4cnccc4c3)nc3ccc(C(=O)NCc4cccc(C(N)=O)c4)cc32)C1 | RPS6KA2 C-terminal kinase domain | binding | 1 µM | 91
O=C(NCC1CCOCC1)c1n[nH]cc1NC(=O)c1c(F)cccc1F | RPS6KA2 N-terminal kinase domain | binding | 1 µM | 100
Nc1ncc2c(n1)-c1c([nH]c3ccc(C#CC4CC4)cc13)CCCC2 | RPS6KA2 C-terminal kinase domain | binding | 1 µM | 92
O=C(NCCCN1CCOCC1)c1ccc(Nc2ncc(Cl)c(-c3ccc(Cl)s3)n2)cc1 | RPS6KA2 N-terminal kinase domain | binding | 1 µM | 100
FC(F)(F)Oc1cccc(-c2cnc3ccc(-c4ccncc4)nn23)c1 | RPS6KA2 N-terminal kinase domain | binding | 5 µM | 79
O=C(Nc1c[nH]nc1C(=O)NC1CCNCC1)c1cc(F)cc(F)c1 | RPS6KA2 C-terminal kinase domain | binding | 1 µM | 100
N[C@@H]1CCN(c2nccc(-c3cnn4ncccc34)n2)C1 | RPS6KA2 C-terminal kinase domain | binding | 1 µM | 100
C[C@@H](c1ccc(-n2cnc3c(N)ncnc32)cc1)N1CCc2nn(C)c(Cc3ccccc3)c2C1=O | RPS6KA2 N-terminal kinase domain | binding | 0.1 µM | 96
C=CC(=O)N1CCC(C(=O)NCC(=O)N2CCN(c3nc(-c4cnc(N)nc4C(F)F)nc(N4CCOCC4)n3)CC2)CC1 | RPS6KA2 N-terminal kinase domain | binding | 1 µM | 82
CCOCCn1cc(C(=O)Nc2ccc(-n3nc(-c4cccnc4)cc3C(F)(F)F)cn2)ccc1=O | RPS6KA2 N-terminal kinase domain | cell-free assay | 1 µM | 84
Cc1cnn2ncc(-c3ccnc(N(C)C)n3)c2c1 | RPS6KA2 C-terminal kinase domain | binding | 1 µM | 100
COc1cnc(Nc2cccc(S(N)(=O)=O)c2)nc1N1CCN(c2ccccc2)C(=O)C1 | RPS6KA2 C-terminal kinase domain | binding | 1 µM | 100
CS(=O)(=O)c1cc(C2(NC(=O)c3cncc4c3cnn4-c3ccc(F)cc3)CC2)ccn1 | RPS6KA2 C-terminal kinase domain | cell-free assay | 1 µM | 88
COc1ncc2cc3ccccc3nc2c1C#N | RPS6KA2 C-terminal kinase domain | cell-free assay | 5 µM | 94
Cc1cnc(Nc2ccc(C(=O)N3CCC(N4CCCC4)CC3)cc2)nc1-c1cc2ccccc2s1 | RPS6KA2 C-terminal kinase domain | binding | 1 µM | 95
O=S(=O)(NC1CCC(c2cc(F)ccc2F)(S(=O)(=O)c2ccc(Cl)cc2)CC1)C(F)(F)F (stereo not shown) | RPS6KA2 C-terminal kinase domain | cell-free assay | 1 µM | 95
O=C(c1ccc(Nc2ncc(Cl)c(-c3cc4ccccc4s3)n2)cc1)N1CCC(N2CCCC2)CC1 | RPS6KA2 C-terminal kinase domain | binding | 1 µM | 100

SMILES | target | read-out | tested at | remaining binding [%]
CN1CCN(c2cnc3c(C4CCN(C(=O)c5ccc(OC(F)(F)F)cc5N)CC4)ncnc3c2)CC1 | RPS6KA2 C-terminal kinase domain | cell-free assay | 1 µM | 100
O=C(c1ccc(Nc2ncc(Cl)c(-c3ccc(Cl)s3)n2)cc1)N1CCC(N2CCCC2)CC1 | RPS6KA2 N-terminal kinase domain | binding | 1 µM | 100
c1cnn2ncc(-c3ccnc(N4CCC45COC5)n3)c2c1 | RPS6KA2 C-terminal kinase domain | binding | 1 µM | 85
COc1cnc(Nc2cccc(S(N)(=O)=O)c2)nc1N1CCN(c2ccccc2)CC1 | RPS6KA2 N-terminal kinase domain | binding | 1 µM | 93
O=C(NCCCN1CCOCC1)c1ccc(Nc2nccc(-c3cc4ccccc4s3)n2)cc1 | RPS6KA2 N-terminal kinase domain | binding | 1 µM | 100
CCN1CCN(Cc2ccc(C(=O)Nc3ccc(C)c(Oc4ccc5c(c4)CC(=O)N5)c3)cc2C(F)(F)F)CC1 | RPS6KA2 C-terminal kinase domain | binding | 1 µM | 91
CN(C)c1nccc(-c2cnc3ncccn23)n1 | RPS6KA2 N-terminal kinase domain | binding | 1 µM | 83
COc1ccc2cc(OCC3(C(=O)O)CN(C(=O)c4ccc(F)cc4)C3)ccc2c1 | RPS6KA2 C-terminal kinase domain | cell-free assay | 1 µM | 100
COc1ccnn2ncc(-c3ccnc(N(C)C)n3)c12 | RPS6KA2 C-terminal kinase domain | binding | 1 µM | 100
CCS(=O)(=O)c1cc2cc(C[C@](O)(CC(C)(C)c3ccc(F)cc3C(N)=O)C(F)(F)F)[nH]c2cn1 | RPS6KA2 C-terminal kinase domain | cell-free assay | 1 µM | 81
O=C(c1ccc(Nc2nccc(-c3cc4ccccc4s3)n2)cc1)N1CCC(N2CCCC2)CC1 | RPS6KA2 C-terminal kinase domain | binding | 1 µM | 74
c1cncc(-c2cccc(Nc3nccc(NC4CCCCC4)n3)c2)c1 | RPS6KA2 C-terminal kinase domain | binding | 10 µM | 100
COc1cc(C(=O)N2CCC(N3CCN(C)CC3)CC2)ccc1Nc1ncc2c(n1)N(C)c1ccccc1C(=O)N2C | RPS6KA2 C-terminal kinase domain | binding | 10 µM | 7.5
C[C@@H]1CCN(c2nccc(-c3cnn4ncccc34)n2)C1 | RPS6KA2 N-terminal kinase domain | binding | 1 µM | 79
COc1ccc2c(O[C@@H]3C[C@H]4C(=O)N[C@]5(C(=O)O)CC5/C=C\CCCCC[C@H](NC(=O)OC5CCCC5)C(=O)N4C3)cc(-c3csc(NC(=O)C(C)C)n3)nc2c1C (stereo partly shown) | RPS6KA2 C-terminal kinase domain | cell-free assay | 1 µM | 100
CN(CCCC(F)(F)F)c1nccc(-c2cnn3ncccc23)n1 | RPS6KA2 N-terminal kinase domain | binding | 1 µM | 86
N#CC1(c2ccccn2)CCN(Cc2cc(C(=O)N3CCCC3)c(=O)n3ccccc23)CC1 | RPS6KA2 N-terminal kinase domain | cell-free assay | 1 µM | 88
